{"data": "Experimental data gathered from unrelated publications", "note": "Protocols differ between the studies behind these lines."}
{"Structure (SMILES)": "O=C(C=Cc1ccccc1)Nc1ccc(Oc2nnc(-c3ccc(Cl)cc3)c3ccccc23)cc1", "tested on": "HepG2", "test": "cell growth or viability, MTT", "conditions": "10 µM", "quantity": "cell death", "value": "97.4%"}
{"Structure (SMILES)": "CNc1ncc2c(/C=C/C(=O)O)nn(CC3CCCC3)c2n1", "tested on": "OE33", "test": "cell growth or viability, resazurin", "conditions": "5 days", "quantity": "EC50", "value": "> 30 µM"}
{"Structure (SMILES)": "CC(=NNC(=O)c1ccc(N)cc1)c1ccc(Nc2nnc(-c3ccc(Cl)cc3)c3ccccc23)cc1", "tested on": "HepG2", "test": "cell growth or viability, MTT", "conditions": "0.312 µM, 24 h", "quantity": "viability", "value": "98.2%"}
{"Structure (SMILES)": "CN(C)c1cc(NC(=O)Cc2ccccc2)c(O)c2c1C[C@H]1C[C@H]3[C@H](N(C)C)C(O)=C(C(N)=O)C(=O)[C@@]3(O)C(O)=C1C2=O", "tested on": "Mycobacterium tuberculosis", "test": "microbial growth, broth dilution", "system": "H37RV", "conditions": "7 days, pH 7.4", "quantity": "MIC", "value": "3.1 µg/mL"}
{"Structure (SMILES)": "Nc1ncnc2c1c(/C=C/C(=O)N1CCC(c3ccccc3)CC1)nn2CC1CCCC1", "tested on": "OE33", "test": "cell growth or viability, resazurin", "conditions": "5 days", "quantity": "EC50", "value": "> 30 µM"}
{"Structure (SMILES)": "CN(C)c1ccc(O)c2c1C[C@H]1C[C@H]3[C@H](N(C)C)C(O)=C(C(N)=O)C(=O)[C@@]3(O)C(O)=C1C2=O", "tested on": "Mycobacterium tuberculosis", "test": "microbial growth, broth dilution", "system": "H37RV", "conditions": "7 days, pH 7.4", "quantity": "MIC", "value": "0.2 µg/mL"}
{"Structure (SMILES)": "C=CC(=O)NC1CCN(c2ncc3ncnc(Nc4ccc(Oc5ccc6c(c5)ncn6C)c(C)c4)c3n2)CC1", "tested on": "SH-10-TC", "test": "cell growth or viability", "quantity": "EC50", "value": "0.0743 µM"}
{"Structure (SMILES)": "O=C(Nc1ccc(Oc2nnc(-c3ccc(Cl)cc3)c3ccccc23)cc1)c1ccccc1", "tested on": "HepG2", "test": "cell growth or viability, MTT", "conditions": "0.625 µM", "quantity": "cell death", "value": "87.9%"}
{"Structure (SMILES)": "CN(C)c1cc(NC(=O)CCc2ccccc2)c(O)c2c1C[C@H]1C[C@H]3[C@H](N(C)C)C(O)=C(C(N)=O)C(=O)[C@@]3(O)C(O)=C1C2=O", "tested on": "Mycobacterium tuberculosis", "test": "microbial growth, broth dilution", "system": "H37RV", "conditions": "7 days, pH 7.4", "quantity": "MIC", "value": "12.5 µg/mL"}
